Data: ChEMBL document CHEMBL1124393, “Synthesis, cytotoxicity, and antiviral activity of some acyclic analogues of the pyrrolo[2,3-d]pyrimidine nucleoside antibiotics tubercidin, toyocamycin, and sangivamycin” (J Med Chem, 1989)
pIC50: −log10 of the molar value.

Experiments:
[1] = (§1) Antiviral activity of the compound was evaluated against the Herpes simplex virus type-1 in BSC-1 cells; assay type: functional, cell-based; details: Human alphaherpesvirus 1, BSC-1
Outline: (§2)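 HSV-1 strain S-148 plaque reduction in BSC-1 monolayers (MEM with Earle's salts, 10% fetal bovine serum); inoculum about 100 PFU; compound dissolved in overlay medium. Percent inhibition regressed against log concentration to give IC50. Acyclovir or ganciclovir positive controls in every assay; assay sets rejected if control deviated >1.5 SD from its mean.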

[2] = tested on: Human betaherpesvirus 5; assay: Antiviral activity of the compound was evaluated against the Human cytomegalo virus (HCMV); assay type: functional, organism-based
Outline: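 HCMV Towne strain (plaque-purified P0 isolate), plaque reduction in HFF monolayers; inoculum about 50 PFU; compound dissolved in overlay medium. IC50 taken from linear regression of percent inhibition against log concentration. Positive controls (acyclovir, ganciclovir) in all assays; sets rejected when control deviated >1.5 SD from its mean.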

[3] = (§3) Cytotoxicity was evaluated in Human neoplastic cell line (KB); assay type: functional, cell-based
Outline: (§4)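 KB human epidermoid oral carcinoma cells in MEM with Hanks salts and 5% FBS. Inhibition of radiolabeled precursor incorporation into DNA, RNA and protein was measured. IC50s from regression against log concentration; the three values were averaged, two to five experiments each.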

[4] = Cytotoxicity was evaluated against the Human diploid cells (HFF); assay type: cell-based
Outline: (§5)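 Uninfected HFF (human diploid foreskin fibroblasts) or BSC-1 (African green monkey kidney) cells in MEM with Earle's salts and 10% FBS, within the plaque-reduction plates. Drug-induced cytopathology was scored 0 to 4+ at 35- and 60-fold magnification on the day of staining for plaque enumeration.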

[5] = Cytotoxicity was evaluated against the Monkey kidney cells (BSC); assay type: cell-based; details: Cercopithecidae; outline: as §5
[6] = tested on: L1210; assay: Compound effect on the growth rate at 10e-4 M in L1210 Murine Leukemic cells; assay type: functional, Mus musculus
Outline: (§6)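 Murine L1210 leukemia cells in static suspension culture in Fischer's medium, exposed to 10⁻⁴ M compound over 3 days. Growth rate is the ratio of control to treated population doubling time, expressed as percent of control.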

[7] = tested on: L1210; assay: (§7) Compound effect on the growth rate of L1210 murine leukemia cells at 10e-4 M concentration; assay type: functional; outline: as §6
[8] = tested on: L1210; assay: In vitro cytotoxicity was evaluated against the L1210 Murine leukemic cells; assay type: cell-based; details: Mus musculus
Outline: (§8)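 Murine L1210 cells in static suspension in Fischer's medium, growth followed over 3 days across a range of concentrations. Growth rate is the slope of log cell number versus time relative to control, from the doubling-time ratio. IC50 is the concentration reducing growth rate to 50% of control.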

[9] = as §3; assay type: cell-based; outline: as §4
[10] = tested on: Human alphaherpesvirus 1; assay: as §1; assay type: functional, organism-based; details: Human alphaherpesvirus 1, BSC-1; outline: as §2
[11] = species on record: Mus musculus; assay: Cytotoxicity was evaluated against the L1210 Murine leukemic cells in vitro; outline: as §8
[12] = tested on: L1210; assay: as §7; assay type: functional, Mus musculus; outline: as §6

## Nc1ncnc2c1ccn2C(CO)OC(CO)CO (stereo not given)
[1]
  pIC50: < 4.00
[2]
  pIC50: < 4.00
[3]
  pIC50: < 4.00
[4]
  pIC50: < 4.00
[5]
  pIC50: < 4.00
[6]
  Control: 93%

## NC(=S)c1cn(COC(CO)CO)c2ncnc(N)c12
[7]
  Control: 71%
[1]
  pIC50: < 4.00
[2]
  pIC50: 5.10
[4]
  pIC50: < 4.00
[8]
  pIC50: < 4.00
[9]
  pIC50: < 4.00
[5]
  pIC50: < 4.00

## Nc1ncnc2c1ccn2COC(CO)CO
[2]
  pIC50: < 4.00
[10]
  pIC50: < 4.00
[4]
  pIC50: < 4.00
[5]
  pIC50: < 4.00

## NC(=O)c1cn(C(CO)OC(CO)CO)c2ncnc(N)c12 (stereo not given)
[1]
  pIC50: < 4.00
[2]
  pIC50: < 4.00
[4]
  pIC50: < 4.00
[5]
  pIC50: < 4.00
[6]
  Control: 90%

## N#Cc1cn(C(CO)OC(CO)CO)c2ncnc(N)c12 (stereo not given)
[1]
  pIC50: < 4.00
[2]
  pIC50: < 4.00
[4]
  pIC50: < 4.00
[11]
  pIC50: < 4.00
[5]
  pIC50: < 4.00
[6]
  Control: 80%

## N/C(=N\O)c1cn(COC(CO)CO)c2ncnc(N)c12
[1]
  pIC50: < 4.00
[2]
  pIC50: < 4.00
[4]
  pIC50: < 4.00
[8]
  pIC50: < 4.00
[12]
  Control: 80%
[5]
  pIC50: < 4.00

## N#Cc1cn(COC(CO)CO)c2ncnc(N)c12
[1]
  pIC50: < 4.00
[2]
  pIC50: < 3.49
[4]
  pIC50: < 3.49
[8]
  pIC50: < 4.00
[12]
  Control: 87%
[5]
  pIC50: < 4.00

## NC(=O)c1cn(COC(CO)CO)c2ncnc(N)c12
[1]
  pIC50: < 4.00
[2]
  pIC50: 3.84
[4]
  pIC50: < 3.49
[8]
  pIC50: < 4.00
[12]
  Control: 84%
[5]
  pIC50: < 4.00

## Nc1nc2c(ncn2COCCO)c(=O)[nH]1 [ACYCLOVIR]
[1]
  pIC50: 5.59
[4]
  pIC50: < 4.00
[9]
  pIC50: < 4.00
[5]
  pIC50: < 4.00

## Nc1nc2c(ncn2COC(CO)CO)c(=O)[nH]1 [GANCICLOVIR]
[1]
  pIC50: 5.52
[4]
  pIC50: < 4.00
[9]
  pIC50: 3.00
[5]
  pIC50: < 4.00

## NC(=O)c1cn([C@@H]2O[C@H](CO)[C@@H](O)[C@H]2O)c2ncnc(N)c12 [SANGIVAMYCIN]
[2]
  pIC50: 7.52
[3]
  pIC50: 6.70
[4]
  pIC50: 7.10
[8]
  pIC50: 8.52

## N#Cc1cn([C@@H]2O[C@H](CO)[C@@H](O)[C@H]2O)c2ncnc(N)c12 [TOYOCAMYCIN]
[2]
  pIC50: 7.30
[3]
  pIC50: 7.40
[4]
  pIC50: 7.52
[8]
  pIC50: 8.40

## Nc1ncnc2c1ccn2[C@@H]1O[C@H](CO)[C@@H](O)[C@H]1O [TUBERCIDIN]
[3]
  pIC50: 6.15
[4]
  pIC50: 6.52
[8]
  pIC50: 7.40
